# Source: ChEMBL document CHEMBL1139836, “Development of orally bioavailable and CNS penetrant biphenylaminocyclopropane carboxamide bradykinin B1 receptor antagonists” (J Med Chem, 2007)
# “And” between values parts separate entries of the source, which are not always exact repeats. Equal values may be shown once.
# How the values were obtained:
# [1] = Clearance in Sprague-Dawley rat at 10 mg/kg, po and 2 mg/kg, iv; type: ADME, organism-based; conditions: in vivo
# Method in brief: (§1)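 Sprague-Dawley rats, n = 3, dosed orally at 10 mg/kg and iv at 2 mg/kg. F% from oral versus iv exposure; half-life in hours, clearance in mL/min/kg.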
# LLC-PK1 [2] = assay: Ratio of transport from basolateral to apical over apical to basolateral in LLC-PK1 cells expressing human MDR1; type: ADME, cell-based, Sus scrofa; conditions: pig
# Method in brief: (§2)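 LLC-PK1 cells expressing human MDR1, grown in M199 with 10% FBS on 96-well filters and used on day 4. Equilibrated 30 min in HBSS with 1 mM HEPES, then test compound at 5 µM. 1 µM verapamil served as P-gp substrate control. Transport in both directions measured in triplicate by LC/MS/MS or scintillation.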
# [3] = Half life in Sprague-Dawley rat at 10 mg/kg, po and 2 mg/kg, iv; type: ADME, organism-based; conditions: in vivo; method in brief: as §1
# [4] = Oral bioavailability in Sprague-Dawley rat at 10 mg/kg, po and 2 mg/kg, iv; type: ADME, organism-based; conditions: in vivo; method in brief: as §1
# human MDR1 (P-gp) = assay: (§3) Apparent permeability in LLC-PK1 cells expressing human MDR1; type: ADME, cell-based, Sus scrofa; conditions: pig, LLC-PK1; method in brief: as §2
# B1 bradykinin receptor [5] = target: T1, B1 bradykinin receptor (Homo sapiens, UniProt P46663); assay: Activity at human bradykinin B1 receptor assessed as inhibition of Des-arg kallidin-induced increase of cytosolic calcium in CHO cells by FLIPR; type: functional, cell-based
# T1 sequence (P46663 whole entry): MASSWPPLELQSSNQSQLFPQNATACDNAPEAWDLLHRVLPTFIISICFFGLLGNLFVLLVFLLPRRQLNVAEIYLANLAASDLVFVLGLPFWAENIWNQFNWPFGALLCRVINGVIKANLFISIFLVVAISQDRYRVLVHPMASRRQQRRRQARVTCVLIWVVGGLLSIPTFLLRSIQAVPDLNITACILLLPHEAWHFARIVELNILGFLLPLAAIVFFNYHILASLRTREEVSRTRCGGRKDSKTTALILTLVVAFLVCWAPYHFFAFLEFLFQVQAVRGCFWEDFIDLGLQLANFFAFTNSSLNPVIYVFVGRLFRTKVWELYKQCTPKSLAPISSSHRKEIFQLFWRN
# Method in brief: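 CHO cells stably expressing human B1 receptor, seeded 25 000/well and grown overnight at 37 °C, then loaded 60 min at 37 °C with 4 µM fluo-3 AM and 1 mM probenecid. Antagonist added 2 min before 3 nM des-arg10 kallidin, run at 37 °C. At least eight concentrations per curve give IC50. At least two experiments averaged.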
# B1 bradykinin receptor [6] = target: T1, B1 bradykinin receptor; assay: Displacement of [3H]des-Arg10 Leu9 kallidin from human bradykinin B1 receptor expressed in CHO cells; type: cell-based
# Method in brief: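 Membranes from CHO cells stably expressing human B1, used at 0.2 mg/mL protein in pH 7.4 HEPES/NaCl/KCl buffer with 100 nM enalaprilat, 140 µg/mL bacitracin and 0.1% BSA. Radioligand 0.2 nM [3H]des-arg10 leu9 kallidin, 2% DMSO final, incubated 60 min at 22 °C, then filtered and counted. Nonspecific binding defined with 1 µM des-arg10 kallidin. Ki values, at least two experiments averaged.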
# B2 bradykinin receptor = target: T2, B2 bradykinin receptor (Homo sapiens, UniProt P30411); assay: Inhibition of human bradykinin B2 receptor
# T2 sequence (P30411 whole entry): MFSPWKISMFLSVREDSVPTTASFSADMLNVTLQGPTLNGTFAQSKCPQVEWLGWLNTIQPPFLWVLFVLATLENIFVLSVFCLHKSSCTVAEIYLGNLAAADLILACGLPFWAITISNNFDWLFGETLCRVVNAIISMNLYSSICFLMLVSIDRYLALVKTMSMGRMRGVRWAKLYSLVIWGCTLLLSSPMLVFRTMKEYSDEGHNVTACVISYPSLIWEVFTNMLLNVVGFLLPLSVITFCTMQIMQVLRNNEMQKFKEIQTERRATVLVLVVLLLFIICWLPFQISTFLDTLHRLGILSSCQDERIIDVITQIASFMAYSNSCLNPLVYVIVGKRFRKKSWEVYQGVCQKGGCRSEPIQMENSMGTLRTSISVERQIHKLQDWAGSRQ
# Method in brief: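 Human B2 receptor expressed in CHO cells, membrane binding with 1 nM [3H]bradykinin, 2% DMSO final, 60 min at 22 °C, then filtered and counted. Nonspecific binding defined with 1 µM bradykinin. Ki reported.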
# [7] = Lipophilicity, Log P of the compound; type: physicochemical; conditions: octanol/water
# LLC-PK1 [8] = assay: as §3; type: ADME, cell-based, Sus scrofa; conditions: pig, llc-pk1; method in brief: as §2
# Liver microsomes [9] = assay: Stability in human liver microsomes; type: ADME, Microsome
# [10] = Stability in human hepatocytes; type: ADME, cell-based, Hepatocyte
# [11] = Stability in dog liver microsomes; type: ADME, Canis lupus familiaris, Microsome
# [12] = Half life in rhesus monkey at 3 mg/kg, po and 1 mg/kg, iv; type: ADME, organism-based, Macaca mulatta; conditions: in vivo
# Method in brief: (§4)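 Rhesus monkeys, n = 2, dosed orally at 3 mg/kg and iv at 1 mg/kg. F%, half-life in hours, clearance in mL/min/kg.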
# [13] = Stability in monkey liver microsomes; type: ADME, Macaca mulatta, Microsome; conditions: rhesus monkey
# [14] = Half life in Mongrel dog at 3 mg/kg, po and 1 mg/kg, iv; type: ADME, organism-based, Canis lupus familiaris; conditions: in vivo
# Method in brief: (§5)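 Mongrel dogs, n = 2, dosed orally at 3 mg/kg and iv at 1 mg/kg. F%, half-life in hours, clearance in mL/min/kg.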
# [15] = Oral bioavailability in rhesus monkey at 3 mg/kg, po and 1 mg/kg, iv; type: ADME, organism-based, Macaca mulatta; conditions: in vivo; method in brief: as §4
# [16] = Stability in rat hepatocytes; type: ADME, cell-based, Hepatocyte
# [17] = Clearance in rhesus monkey at 3 mg/kg, po and 1 mg/kg, iv; type: ADME, organism-based, Macaca mulatta; conditions: in vivo; method in brief: as §4
# [18] = Oral bioavailability in Mongrel dog at 3 mg/kg, po and 1 mg/kg, iv; type: ADME, organism-based, Canis lupus familiaris; conditions: in vivo; method in brief: as §5
# Liver microsomes [19] = assay: Stability in rat liver microsomes; type: ADME, Microsome
# [20] = Clearance in Mongrel dog at 3 mg/kg, po and 1 mg/kg, iv; type: ADME, organism-based, Canis lupus familiaris; conditions: in vivo; method in brief: as §5
SMILES,clearance [1],Ratio (LLC-PK1 [2]),half-life [3],bioavailability [4],Papp (human MDR1 (P-gp)),Ki (B1 bradykinin receptor [6]),IC50 (B2 bradykinin receptor),also measured
COC(=O)c1c(F)cccc1-c1ccc(CNC(=O)C2(NC(=O)C(F)Cl)CC2)c(F)c1 (stereo unspecified),,,,,,2.8 nM,> 10000 nM,
COC(=O)c1c(F)cccc1-c1ccc(CNC(=O)C2(NC(=O)C(Cl)Cl)CC2)c(F)c1,,2.8,,,21 ×10⁻⁶ cm/s,0.54 nM,> 10000 nM,logP [7]: 2.8
COC(=O)c1c(F)cccc1-c1ccc(CNC(=O)C2(NC(=O)C(F)(F)C(F)(F)F)CC2)c(F)c1,,2.2,,,31 ×10⁻⁶ cm/s,2.95 nM,> 10000 nM,
COC(=O)c1ccccc1-c1ccc([C@@H](C)NC(=O)C2(NC(=O)C(F)(F)F)CC2)c(F)c1,,2.2,,,34 ×10⁻⁶ cm/s,10.3 nM,,
C[C@@H](NC(=O)C1(NC(=O)C(F)(F)F)CC1)c1ccc(-c2cccc(F)c2-c2nnnn2C)cc1F,,15.5,,,19 ×10⁻⁶ cm/s,62.5 nM,,
COC(=O)c1c(F)cccc1-c1ccc(CNC(=O)C2(NC(=O)C(F)(F)Cl)CC2)c(F)c1,,2.8,,,29 ×10⁻⁶ cm/s,2.5 nM,> 10000 nM,
COC(=O)c1c(F)cccc1-c1ccc(CNC(=O)C2(NC(=O)C(C)(Cl)Cl)CC2)c(F)c1,,,,,,119 nM,> 10000 nM,
COC(=O)c1c(F)cccc1-c1ccc(CNC(=O)C2(NC(=O)C(F)(F)F)CC2)c(F)c1,,4.1,,,23 ×10⁻⁶ cm/s,1.47 nM,> 10000 nM,logP [7]: 2.7
COC(=O)c1c(F)cccc1-c1ccc([C@@H](C)NC(=O)C2(NC(=O)C(F)F)CC2)c(F)c1,,3.2,,,31 ×10⁻⁶ cm/s,0.4 nM,,
CCOC(=O)c1c(Cl)cccc1-c1ccc([C@@H](C)NC(=O)C2(NC(=O)C(F)(F)F)CC2)c(F)c1,8.4 mL/min/kg,,1.1 h,45%,,1.35 nM,,IC50 (B1 bradykinin receptor [5]): 9.1 nM
COC(=O)c1c(F)cccc1-c1ccc([C@@H](C)NC(=O)C2(NC(=O)C(F)(F)F)CC2)c(F)c1,42 mL/min/kg,2.3,0.5 h,21%,28 ×10⁻⁶ cm/s,0.57 nM,,Stability (Liver microsomes [9]): Stable; Stability [10]: Stable; Stability [11]: Stable; half-life [12]: 2.2 h; Stability [13]: Stable; half-life [14]: 1.7 h; bioavailability [15]: 2%; Stability [16]: Stable; clearance [17]: 28 mL/min/kg; bioavailability [18]: 5%; IC50 (B1 bradykinin receptor [5]): 1.9 nM; Stability (Liver microsomes [19]): Stable; clearance [20]: 21 mL/min/kg
COC(=O)c1c(F)cccc1-c1ccc(CNC(=O)C2(NC(=O)CC(F)(F)F)CC2)c(F)c1,,18.4,,,23 ×10⁻⁶ cm/s,0.81 nM,> 10000 nM,logP [7]: 2.9
COC(=O)c1c(F)cccc1-c1ccc([C@@H](C)NC(=O)C2(NC(C)=O)CC2)c(F)c1,,8.6,,,21 ×10⁻⁶ cm/s,0.93 nM,,
C[C@@H](NC(=O)C1(NC(=O)C(F)(F)F)CC1)c1ccc(-c2cccc(F)c2-c2nnn(C)n2)cc1F,11 mL/min/kg,,0.7 h,48%,,0.6 nM,,IC50 (B1 bradykinin receptor [5]): 0.65 nM
Cc1noc(-c2c(F)cccc2-c2ccc([C@@H](C)NC(=O)C3(NC(=O)C(F)(F)F)CC3)c(F)c2)n1,28 mL/min/kg,5.6,0.35 h,27%,37 ×10⁻⁶ cm/s,0.51 nM,,half-life [12]: 2.9 h; half-life [14]: 3.9 h; bioavailability [15]: 22%; clearance [17]: 15 mL/min/kg; bioavailability [18]: 35%; IC50 (B1 bradykinin receptor [5]): 0.89 nM; clearance [20]: 6 mL/min/kg
COC(=O)c1c(F)cccc1-c1ccc(CNC(=O)C2(NC(C)=O)CC2)c(F)c1,,6.3,,,24 ×10⁻⁶ cm/s,11.6 nM,> 10000 nM,
COC(=O)c1c(F)cccc1-c1ccc([C@H](C)NC(=O)C2(NC(=O)CC(F)(F)F)CC2)c(F)c1,,,,,,22 nM,,

# The next lines start with results.
clearance [1],Ratio (LLC-PK1 [2]),half-life [3],bioavailability [4],Papp (human MDR1 (P-gp)),Ki (B1 bradykinin receptor [6]),IC50 (B2 bradykinin receptor),SMILES,also measured
10 mL/min/kg,2,2.6 h,30%,32 ×10⁻⁶ cm/s,1.44 nM,,C[C@@H](NC(=O)C1(NC(=O)C(F)(F)F)CC1)c1ccc(-c2cccc(F)c2C(F)(F)F)cc1F,IC50 (B1 bradykinin receptor [5]): 7.3 nM
,1.6,,,27 ×10⁻⁶ cm/s,1.95 nM,,CCC(=O)c1c(Cl)cccc1-c1ccc([C@@H](C)NC(=O)C2(NC(=O)C(F)(F)F)CC2)c(F)c1,
27 mL/min/kg,1.4 and 3.7,0.34 h,44%,31 ×10⁻⁶ cm/s,1.6 nM and 0.68 nM,,COC(=O)c1c(F)cccc1-c1ccc([C@@H](C)NC(=O)C2(NC(=O)C(F)(F)C(F)(F)F)CC2)c(F)c1,Papp (LLC-PK1 [8]): 28 ×10⁻⁶ cm/s
25 mL/min/kg,8.6,1.44 h,14%,25 ×10⁻⁶ cm/s,0.13 nM,,COC(=O)c1c(F)cccc1-c1ccc([C@@H](C)NC(=O)C2(NC(=O)CC(F)(F)F)CC2)c(F)c1,
,3.4,,,33 ×10⁻⁶ cm/s,13.5 nM,> 10000 nM,COC(=O)c1c(F)cccc1-c1ccc(CNC(=O)C2(NC(=O)C(F)F)CC2)c(F)c1,logP [7]: 2.4
,2.5,,,34 ×10⁻⁶ cm/s,0.81 nM,,COC(=O)c1c(F)cccc1-c1ccc([C@@H](C)NC(=O)C2(NC(=O)C(F)(F)Cl)CC2)c(F)c1,
12 mL/min/kg,,0.7 h,50%,,0.66 nM,,C[C@@H](NC(=O)C1(NC(=O)C(F)(F)F)CC1)c1ccc(-c2cccc(Cl)c2-c2nnn(C)n2)cc1F,
